Hits are enriched below; roughly 2.9% of the tested compounds scored in any of these assays.
Apaf-1 inh: inhibitors of human Apaf-1 apoptosome, primary screen, biochemical, DEVD-Rh110 fluorescence, uHTS; inhibition, % at 20 µM; actives 0.71% (n = 330,000); reconstituted apoptosome caspase-3 activity; active = inhibition of at least 40% at 20 µM;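 also: plate controls were DMSO wells for no effect and DEVD-CHO caspase inhibitor wells for full effect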
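System: reconstituted apoptosome with Apaf-1, cytochrome c, caspase-9, procaspase-3, dATP; Signal: Rh110 fluorescence intensity; Schedule: 30 min compound preincubation, 50 min activation, room temperature; Reagent: cytochrome c trigger plus (Z-DEVD)2-Rh110 caspase-3 substrate.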
UBC13 polyUb: UBC13 polyubiquitin chain formation inhibitors, primary screen, biochemical, TR-FRET, uHTS; actives 0.47% (n = 330,000); inhibition, % at 20 µM; Ubiquitin-conjugating enzyme E2 N (Homo sapiens), P61088; in the data active = inhibition above about 45%, passing the limit was not always enough
PfM18AAP inh: PfM18AAP inhibitors, malaria aminopeptidase, primary screen, biochemical, QFRET, recombinant enzyme; H-Glu-NHMec fluorogenic cleavage; actives 1.2% (n = 290,000); inhibition, % at 7.35 µM;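 active = inhibition above the campaign mean inhibition over all tested compounds plus 3 SD, cut at about 28% in these data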;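 also: 0% = plate median of test compound wells and 100% = 2 mM ZnCl2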
PfGluPho inh: PfG6PD enzyme inhibitors, primary screen, biochemical, fluorescence intensity, uHTS | AID 504690, 2011 | inhibition, % at 20 µM | actives 0.78% (n = 350,000) | PfGluPho enzyme, NADPH resazurin-diaphorase fluorescence | glucose-6-phosphate dehydrogenase-6-phosphogluconolactonase (Plasmodium falciparum 3D7);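 active = inhibition reaching at least a set limit at 20 µM in the primary screen, cut at about 59% in these data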;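 also: 0% = DMSO wells with substrate and 100% = DMSO wells lacking glucose-6-phosphate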
ZTA DNA inh: counter-screen for EBNA-1 inhibitors: inhibitors of Epstein-Barr virus ZTA. P03206. ZTA-DNA binding, fluorescence polarization. inhibition, % at 11 µM. actives 0.15% (n = 320,000). AID 2234; in the data active = inhibition above about 33%
EBNA-1 inh: EBNA-1 DNA-binding inhibitors, primary screen, biochemical, fluorescence polarization. actives 0.34% (n = 300,000). inhibition, % at 14.8 µM; in the data active = inhibition above about 28%
PfGluPho conf: PfG6PD inhibitors, hit retest, confirmation, biochemical, fluorescence intensity, single concentration | shares compounds with PfGluPho inh | recombinant PfGluPho, NADPH-diaphorase-resazurin fluorescence | inhibition, % at 20 µM | actives 34% (n = 2,400) | AID 504753, 2011;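 active = inhibition of at least 50% at 20 µM in any single replicate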;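 also: 0% = DMSO with substrate and 100% = DMSO lacking glucose-6-phosphate substrate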
Diaph ctr 10uM: diaphorase inhibitors and chemical oxidizers, confirmation, counter-screen for P. falciparum G6PD inhibitor project, biochemical, fluorescence intensity, 10 µM NADPH; shares compounds with PfGluPho inh; diaphorase-coupled resazurin reduction, NADPH 10 uM; inhibition, % at 20 µM; actives 39% (n = 820);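 active = average inhibition reaching 50% or more with the compound at 20 µM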;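 also: resorufin red fluorescence formed as diaphorase reduces resazurin using NADPH; 0% = DMSO with enzyme and 100% = DMSO without enzyme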
Diaph ctr 30uM: diaphorase inhibitors and chemical oxidizers, confirmation, counter-screen for P. falciparum G6PD inhibitor project, biochemical, fluorescence intensity, 30 µM NADPH; Diaphorase/resazurin coupled assay, resorufin fluorescence; actives 29% (n = 820); shares compounds with PfGluPho inh; inhibition, % at 20 µM;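 active = inhibition averaging 50% or more, tested at 20 µM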;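 also: 0% = DMSO with enzyme and 100% = DMSO wells lacking diaphorase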
The depositor's hits bear a star; . = no result shown.

SMILES	Apaf-1 inh	UBC13 polyUb	PfM18AAP inh	PfGluPho inh	ZTA DNA inh	EBNA-1 inh	PfGluPho conf	others
O=C(COc1cccc2ccccc12)Nc1ccc(Cl)cc1C(=O)O	.	.	4	75*	8	1	64*	Diaph ctr 10uM=60*;Diaph ctr 30uM=48
COC(=O)CCC(=O)Nc1sc(Cc2ccccc2)c(C)c1C(N)=O	3	-6	12	75*	-11	14	63*	Diaph ctr 10uM=27;Diaph ctr 30uM=-2
Cc1cc(C)c2c(=N)c3ccccc3n(CCCCCCCCn3c4ccccc4c(=N)c4c(C)cc(C)nc43)c2n1	.	.	.	76*	.	.	51*	Diaph ctr 10uM=3;Diaph ctr 30uM=0
COc1ccc(NC(=O)n2ncc3c(C)cccc32)cc1	12	8	1	69*	11	-9	20
COc1ccccc1CN(C)C[C@H]1OCc2cnnn2CCCC(=O)N([C@H](C)CO)C[C@@H]1C	.	.	.	4	.	.	.
COc1cnc(-c2ccccn2)nc1N(C)c1ccccc1	2	-7	4	0	-3	-3	.
Cc1noc(C)c1COC(=O)Cc1ccc(Cl)c(Cl)c1	3	9	-8	69*	-10	-2	33
COc1cccc(C2CC(=O)N3CN(c4cccc(Cl)c4C)CSC3=C2C#N)c1OC (stereo unspecified)	1	-17	15	86*	23	20	19
Cc1ccc(/C=N/NC(=O)CSCc2ccc(Cl)cc2)cc1	2	19	0	59*	8	11	12
O=C(C1=C(c2ccccc2)C(=O)c2ccccc2C1=O)c1ccccc1	.	.	0	116*	.	.	79*	Diaph ctr 10uM=84*;Diaph ctr 30uM=81*
CC(C)OCCCn1c(NN)nc2ccccc2c1=O	0	1	18	-3	2	-3	.
C/C(=N\NC(=O)COc1ccc(C(C)(C)C)cc1)c1ccc(N2CCOCC2)cc1	21	-7	2	-3	-13	-1	.
O=C(CCCC(=O)NN=Cc1ccccc1Cl)NN=Cc1ccccc1Cl	.	.	.	86*	.	.	42
O=C(/N=C1\NC(=O)C(F)(C(F)(F)F)S1)NC1CCCCC1 (stereo unspecified)	-12	-4	.	73*	-20	-1	33
CCOc1ccccc1/C=N/NC(=O)Cc1csc(Nc2cccc(C(F)(F)F)c2)n1	18	-9	2	69*	-4	1	7
CSc1ccc(CNC(=O)Cc2ccc(NC(=O)C3=C(C)OCCS3)cc2)cc1	6	-2	4	-13	-14	5	.
Cc1cc(OCCSc2nnc(-c3cccs3)n2C)ccc1Cl	8	11	2	70*	-5	11	22
COc1c(C)cccc1C(=O)Nc1ccc(N2CCOCC2)c(Cl)c1	10	-7	4	68*	3	-4	39
c1ccc(-c2csc3ncnc(N4CCN(Cc5ccc6c(c5)OCO6)CC4)c23)cc1	27	3	3	15	-2	-9	.
CN(C)CCN(C(=O)c1ccc2c(c1)CCCC2)c1nc2c(F)cccc2s1	39	-17	-2	29	-4	16	.
Fc1cccc(NC(=S)Nc2cccnc2)c1	-6	1	0	-12	4	-1	.
COc1ccc(S(=O)(=O)N2CCC(CN3C(=O)c4cccc5cccc(c45)C3=O)CC2)cc1	5	36	2	2	2	11	.
C#CCOCCOCCOCCNc1nc(N2CCN(C(=O)[C@H](CCCCN)n3cc([C@@H](N)CC(C)C)nn3)CC2)nc(N2CCN(C(=O)[C@H](Cc3ccc(O)cc3)n3cc([C@@H](N)CC(C)C)nn3)CC2)n1	11	37	2	6	-28	-6	.
c1cc(CNc2ccc3c(c2)OCO3)ccn1	21	-22	6	61*	-8	4	53*	Diaph ctr 10uM=15;Diaph ctr 30uM=11
CCN(CC)c1ccc(C(=C2C=CC(=[N+](CC)CC)C=C2)c2ccccc2)cc1	.	.	.	100*	.	.	68*	Diaph ctr 10uM=-4;Diaph ctr 30uM=5
SMILES	Apaf-1 inh	UBC13 polyUb	PfM18AAP inh	PfGluPho inh	ZTA DNA inh	EBNA-1 inh	PfGluPho conf	others
Cc1c(C)n2c(SCC(=O)Nc3cccc4ccccc34)nnc2[nH]c1=O	-3	-12	.	3	-2	-11	.
OCCCNc1c2c(nc3cc(-c4ccc(Cl)cc4)nn13)CCC2	19	2	-8	70*	-5	-1	45
COc1ccc(N2CC(O)=C(c3nc4ccccc4s3)C2=N)c(OC)c1	19	2	4	64*	-30	5	43
C(=N\Nc1nc2ccccc2[nH]1)/c1ccccn1	.	.	5	64*	.	.	54*	Diaph ctr 10uM=-27;Diaph ctr 30uM=2
CSc1cccc(NC(=O)COC(=O)C2CCN(S(=O)(=O)c3ccccc3)CC2)c1	-6	14	.	4	5	.	.
COc1ccc2c(c1)CCc1cc(C(=O)N3CCN(c4ccc(N5CCOCC5)nn4)CC3)sc1-2	36	6	-2	77*	4	-4	41
CCN(CC)c1ccc(NC(=O)c2ccccn2)cc1S(=O)(=O)Nc1ccccc1OC	20	-10	.	60*	.	.	18
CCn1c(SCC(=O)Nc2ccc3c(c2)c2ccccc2n3CC)nnc1-c1cnccn1	2	5	-3	-1	0	4	.
Cc1ccc(/C=C/C(=O)Nc2ccc([N+](=O)[O-])cc2)o1	-11	-4	-12	88*	-5	4	45
Cc1ccc(OCC(O)CN2C(=O)NC(C)(C)C2=O)c(C)c1 (stereo unspecified)	-12	10	4	-10	-7	4	.
O=S(=O)(c1ccccc1)N1CCN=C1SCc1ccccc1Cl	10	3	2	78*	-21	-10	21
COc1cc(NCc2ccccc2)c2ncn(C(C)C)c2c1	13	8	.	61*	-10	.	56*	Diaph ctr 10uM=-3;Diaph ctr 30uM=-10
Cn1c(C(=O)NCCCN2CCCCCC2)cc2c(=O)n(C)c3ccccc3c21	25	40	9	60*	-5	3	-2

High-throughput results: PubChem BioAssay, several laboratories
